Measurements taken from the array DNA melting data of Ke et al. (doi:10.1101/2024.01.08.574731).

Assays:
[1] = folding enthalpy; higher = less favourable; fluorescence melt of hairpins on a sequencing array, two-state fit; conditions: sodium 0.088 M
Outline: (§1)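 In 50 mM Na-HEPES pH 8.0 containing 25 mM NaCl, hairpins from the library on a sequenced MiSeq flow cell were imaged for Cy3 fluorescence at 2.5 °C steps up to 60 °C, with Cy3 and quencher oligos annealed. After normalisation to pre-quench Cy3 and to control constructs, two-state fits with bootstrapping gave melting temperature and folding enthalpy. Four replicates were combined by inverse-variance weighting, and fitted temperatures were shifted up by 9.35 °C to match UV melts.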

[2] = melting temperature; fluorescence melt of hairpins on a sequencing array, two-state fit, raised by 9.35 °C to match UV melts; conditions: sodium 0.088 M
Outline: as §1

| Sequence | folding enthalpy [1] | Tm [2] |
| --- | --- | --- |
| GTGGTAGGAAACTGCTAC ((.(.((....)).).)) | -17.7 kcal/mol | 32.1 °C |
| GATCTGGCGCAGATC ((((((...)))))) | -27.4 kcal/mol | 47.5 °C |
| GATCGGGCCCCCGATC ((((((....)))))) | -43.2 kcal/mol | 59.6 °C |
| GGTGATGGAAACATTGCC ((..(((....)))..)) | -32.5 kcal/mol | 38.3 °C |
| GCACCGCGAAAGCGTAGC ((..(((....)))..)) | -12.3 kcal/mol | 41.2 °C |
| GCGTTTCGAAAGAATCGC (((.(((....))).))) | -46 kcal/mol | 53.5 °C |
| GATCCATCGTGGATC ((((((...)))))) | -36.9 kcal/mol | 50.8 °C |
| GCGTAGCGAAAGCGATGC ((.(.((....)).).)) | -13.9 kcal/mol | 51.6 °C |
| GAACGCGGAAACGCATTC (((.(((....))).))) | -19.9 kcal/mol | 40.1 °C |
| GAGCCCGAAAGGGAACTC ((((((....)))..))) | -16.4 kcal/mol | 47.5 °C |
| GCCACGGGAAACCGTGAC (.(((((....))))).) | -16.5 kcal/mol | 51.1 °C |
| GAAAGCGAAAGCTTTC ((((((....)))))) | -34.9 kcal/mol | 64.7 °C |
| GCTTTGCGAAAGCCGAGC (((..((....))..))) | -16 kcal/mol | 41.9 °C |
| GCGCGGCGAAAGCACCGC (((..((....))..))) | -16.6 kcal/mol | 56.1 °C |
| GATCTGTCATCAGATC ((((((....)))))) | -38.1 kcal/mol | 50.1 °C |
| GTGGAGGGAAACCCCCAC ((((.((....)).)))) | -30.6 kcal/mol | 48.8 °C |
| GGGCTGCGAAAGCAACCC (((.(((....))).))) | -38.9 kcal/mol | 60.2 °C |
| GCGGGGCGAAAGCCATGC ((..(((....)))..)) | -27.7 kcal/mol | 62.4 °C |
| GAGGTCCGAAAGGAGCTC (((.(((....))).))) | -35.5 kcal/mol | 69.3 °C |
| GGATCACGAAAGTGGTCC (((.(((....))).))) | -33.7 kcal/mol | 60.4 °C |
| GAGCCAGAAATGGCTC ((((((....)))))) | -32.4 kcal/mol | 66.8 °C |
| GCCACCGAAAGGTTAGGC ((((((....)))..))) | -25.5 kcal/mol | 51.1 °C |
| GGCGAAACGAAAGTTGCC (((..(((....)))))) | -25.5 kcal/mol | 49.5 °C |

| Sequence | folding enthalpy [1] | Tm [2] |
| --- | --- | --- |
| GTTGTCGAAAGACTAAAC ((((((....)))..))) | -13.6 kcal/mol | 29.5 °C |
| GGGCCTGGAAACGGGTCC ((.((.(....).)).)) | -26.3 kcal/mol | 50.9 °C |
| GCCTGGCGAAAGCTACGC ((.(.((....)).).)) | -6.66 kcal/mol | 37.8 °C |
| GATATGGGAAACCATATC (((((((....))))))) | -37.5 kcal/mol | 53.3 °C |
| GCAGGGCGAAAGCCCAGC ((.((((....)))).)) | -19.5 kcal/mol | 68.2 °C |
| GGGTTCGAAAGAATCCC ((((((....))).))) | -29 kcal/mol | 52 °C |
| GCCCTGCGAAAGCCCGGC (((..((....))..))) | -23 kcal/mol | 39.1 °C |
| GGGTCTGGAAACAGACTC (.(((((....))))).) | -21.9 kcal/mol | 52 °C |
| GAACAGGGAAACTTGTTC (((((.(....).))))) | -27.2 kcal/mol | 37.1 °C |
| CGCCCGGAAACGGACGCG ((((((....)))..))) | -12.2 kcal/mol | 50.2 °C |
| GCCCCCGAAAGGGCGGC ((((((....))).))) | -23.2 kcal/mol | 68.5 °C |
| GGCTGCTCGAAAGAGGCC (((..(((....)))))) | -19.7 kcal/mol | 43.8 °C |
| GATCTGCCGGCAGATC ((((((....)))))) | -53.3 kcal/mol | 62.3 °C |
| GCGCTTACGAAAGTACGC (((..(((....)))))) | -21.4 kcal/mol | 46.2 °C |
| GTGACTACGAAAGTACAC (((..(((....)))))) | -6.75 kcal/mol | 29.3 °C |
| GGTCACGAAAGTGTGACC ((((((....)))..))) | -33.8 kcal/mol | 56.3 °C |
| GGGTTCCGAAAGGACCCC (((.(((....))).))) | -39.5 kcal/mol | 58.1 °C |
| GTGCAAGGAAACCTGCAC (((((.(....).))))) | -35.9 kcal/mol | 51.4 °C |
| TGTCAGAAATGACA (((((....))))) | -17.6 kcal/mol | 40.2 °C |
| GTCACGGGAAACTGTGGC (.(((.(....).))).) | -31.9 kcal/mol | 44.4 °C |
| GCCTGCGAAAGCACGGGC ((((((....)))..))) | -22.4 kcal/mol | 53 °C |
| GTGACCGGAAACGGTCGC (.(((((....))))).) | -19.9 kcal/mol | 63.5 °C |
| ATGCTGAAAAGCAT (((((....))))) | -18.6 kcal/mol | 50.8 °C |

| Sequence | folding enthalpy [1] | Tm [2] |
| --- | --- | --- |
| GTTAAGGGAAACCTTAAC (((((((....))))))) | -39.2 kcal/mol | 50.5 °C |
| CGTAAACGGAAACGTACG (((..(((....)))))) | -23.5 kcal/mol | 34.8 °C |
| GTGGTCCGAAAGGAACAC (((.(((....))).))) | -33.6 kcal/mol | 65.4 °C |
| GTGATCGAAAGATCCCAC ((((((....)))..))) | -10.7 kcal/mol | 32.4 °C |
| GCGAAGCGAAAGCTGGGC ((..(((....)))..)) | -9.44 kcal/mol | 43.7 °C |
| GATCCAGCCATGGATC ((((((....)))))) | -38.8 kcal/mol | 58.7 °C |
| GCTATGCGAAAGCATCGC ((.((((....)))).)) | -22.5 kcal/mol | 55.3 °C |
| GTCCCCGAAAGGGAGGAC ((((((....)))..))) | -17.4 kcal/mol | 49.7 °C |
| GCGTCGTAACGC ((((....)))) | -21.4 kcal/mol | 55.3 °C |
| GCCGTCGAAAGACGTGGC ((((((....)))..))) | -14.1 kcal/mol | 58.8 °C |
| GACAGCGGAAACACTGTC (((((.(....).))))) | -33.4 kcal/mol | 46.6 °C |
| GTGTGTGGAAACGTACAC ((((..(....)..)))) | -23.5 kcal/mol | 42 °C |
| GAGGATGGAAACATCCTC (((((((....))))))) | -49.6 kcal/mol | 61.3 °C |
| GGGTGACGAAAGTCTCCC (((.(((....))).))) | -36.2 kcal/mol | 60.3 °C |
| GGCACAGGAAACTGCGCC (((.(((....))).))) | -50.8 kcal/mol | 55.8 °C |
| GCTGGATCGAAAGATAGC (((..(((....)))))) | -21 kcal/mol | 30.8 °C |
| GTATTCACGAAAGTGTAC (((..(((....)))))) | -9.14 kcal/mol | 25.8 °C |
| GCCTGCGAAAGCAGAGGC ((((((....)))..))) | -17.6 kcal/mol | 60.1 °C |
| GTACTCACGAAAGTGTAC (((..(((....)))))) | -11 kcal/mol | 31.9 °C |
| GTAAGCGAAAGCTTGTAC ((((((....)))..))) | -11.7 kcal/mol | 32.3 °C |
| GCTGATGGAAACATCAGC (((((((....))))))) | -43.5 kcal/mol | 67.6 °C |
| GATCTGAACCCAGATC ((((((....)))))) | -28.8 kcal/mol | 46.1 °C |
| GGGGAGAAATCCCC (((((....))))) | -26.6 kcal/mol | 53.5 °C |
